Rows were chosen to be rich in hits. Some 2.2% of all compounds tested hit in one or more screens of this group.
LMPTP block – LMPTP phosphatase inhibitors, primary screen, biochemical, fluorescence intensity, uHTS; recombinant LMPTP-A, OMFP fluorogenic substrate; inhibition, % at 20 µM; hit rate 0.22% among 360,000;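 active means compounds that cut the enzyme signal by at least half of the control window in the single-dose screen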
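test system = LMPTP-A | amount = 0.625 nM LMPTP-A final | reagent = fluorogenic phosphatase substrate OMFP at 400 µM final | incubation = 50 min at room temperature | benchmarks = no-enzyme low control, uninhibited high control | medium = Bis-Tris pH 6.0, DTT, detergent | signal = fluorescence intensity of OMFP turnover product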
SUMO1 PPI mod – modulators of SUMO1 protein-protein interactions, primary screen, biochemical, uHTS; AID 602429, 2012; Small ubiquitin-related modifier 1 (Homo sapiens), P63165; inhibition, % at 20 µM; hit rate 0.33% among 360,000; SUMO1 binding to a labelled peptide, TR-FRET, 1 h; in the data active means inhibition above about 37%
GRK2 inh – compounds blocking aptamer binding on GRK2 – biochemical, human GRK2, bead flow cytometry, HTS, primary screen; Beta-adrenergic receptor kinase 1 (Homo sapiens), P25098; FAM-aptamer displacement from GRK2; inhibition of aptamer binding, % at 10 µM; hit rate 0.59% among 330,000; AID 488847, 2010;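 active means inhibition of aptamer binding above 40%, roughly 3 SD of noise, on plates passing a quality check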;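 further: median bead fluorescence of bound FAM aptamer so fluorescent compounds give negative values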
DNMT1 inh – human DNMT1 methyltransferase inhibitors, primary screen, biochemical, molecular beacon, fluorescence, HinP1I cleavage, uHTS; DNA (cytosine-5)-methyltransferase 1 (Homo sapiens), P26358; hit rate 0.83% among 360,000; AID 588458, 2011; inhibition (reported as % activation of signal), % at 10 µM; in the data active means inhibition above about 50%
Scp-1 inhibitor – Scp-1 phosphatase inhibitors, primary screen, biochemical, colorimetric, uHTS; hit rate 0.88% among 340,000; AID 493091, 2011; inhibition, % at 20 µM; Recombinant Scp1, phosphopeptide, malachite green phosphate absorbance;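 active means inhibition above about 50% at 20 µM, limit read from the data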
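Test system: SCP-1 phosphatase catalytic domain, residues 76-261 | Compound dosing: One concentration, 20 µM, with 1.0% DMSO | Schedule: 45 min room-temperature reaction, 5 min colour, 30 min stabiliser | Detection: Absorbance at 630 nm | Read-out basis: % inhibition of SCP-1 phosphate liberation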
STEP inh – STEP phosphatase inhibitors, primary screen, biochemical, fluorescence intensity, uHTS; Tyrosine-protein phosphatase non-receptor type 5 (Homo sapiens), P54829; recombinant STEP, OMFP fluorogenic substrate; inhibition, % at 20 µM; hit rate 0.25% among 360,000; AID 588621, 2011;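 active means inhibition at 20 µM, scaled per plate between control wells, above about 37%, limit read from the data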
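System: isolated STEP enzyme; schedule: 20 min enzyme reaction at room temperature, protected from light; medium: Bis-Tris buffer pH 6.0, 2.5 mM DTT, 0.005% Tween 20; signal: fluorescence, 480/540 nm; dosing: single compound dose of 20 µM, 1% DMSO final; also added: OMFP substrate, 25 µM final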
GRK2 inh confirm – GRK2 aptamer-displacing inhibitors, retest, confirmation, biochemical, cherry pick 1, bead flow cytometry. aptamer displacement, % at 10 µM. hit rate 4% among 2,000. bead-bound GRK2, FAM-aptamer displacement. shares compounds with GRK2 inh;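 active means aptamer displacement above 40%, near three times the noise of non-fluorescent compounds, on plates passing quality checks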;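 further: negative values mostly reflect intrinsic compound fluorescence rather than true enhancement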
Aptamer quench 1 – quenches fluorescent RNA aptamer, GRK2 hit artifact; fluorescence change (kMESF span), kMESF (concentration not given with the values); shares compounds with GRK2 inh; 110 tested, under 10 active; Fluorescent RNA aptamer beads, quenching, flow cytometry; active compounds read high;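 active means compounds whose bead fluorescence drops by more than 37 kMESF across the dose range, marking them as dye quenchers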
FAM quench CP1 – aptamer fluorescence quenching in GRK2 counter-screen; shares compounds with GRK2 inh; Carboxyfluorescein RNA aptamer on beads, flow cytometry quenching; active compounds read low; fluorescence response (% of DMSO), % at 10 µM; 2,000 tested, under 10 active;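 active means compounds that quench the bead-bound fluorescent RNA probe, cutting fluorescence to under half of the solvent control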;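 further: counterscreen run without GRK2 so only probe quenching by compound is measured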
GRK2 CP2 – GRK2 aptamer-displacing inhibitors, hit retest, confirmation, biochemical, cherry pick 2, bead flow cytometry. shares compounds with GRK2 inh. bead-bound GRK2, FAM-aptamer displacement. inhibition of aptamer binding, % at 10 µM. 360 tested, under 10 active. AID 504782, 2011;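 active means inhibition of aptamer binding above 40%, about triple the noise seen with nonglowing compounds, on plates passing quality control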;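 further: negative values mostly come from compounds that fluoresce themselves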
FAM quench SP – quenches fluorescent RNA aptamer, GRK2 hit artifact | carboxyfluorescein RNA aptamer beads, flow cytometry quenching; active compounds read low | shares compounds with GRK2 inh | fluorescence response vs DMSO, % at 10 µM | 360 tested, under 10 active | AID 588494;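 active means response vs DMSO under 50%, meaning signal dropped by over half, treated as fluorescence quencher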;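 further: labelled aptamer on streptavidin beads without GRK2 as a quench counter-screen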
Numbers stand for hits; - = inactive; . = not tested or not shown.

SMILES | LMPTP block | SUMO1 PPI mod | GRK2 inh | DNMT1 inh | Scp-1 inhibitor | STEP inh | GRK2 inh confirm | FAM quench CP1 | others
Cc1cccc(NC(=O)c2nc[nH]c2C(=O)N[C@@H](Cc2ccccc2)C(=O)OCc2ccccc2)c1 | - | - | 51.0 | - | - | - | - | - | GRK2 CP2=-;FAM quench SP=-
O=c1cc(CN2CCCCC2)nc(C2CC2)[nH]1 | - | - | - | - | - | - | . | .
CC1=NN(c2ccccc2)C(=O)/C1=C\C=C\c1ccccc1 | - | - | - | - | - | - | . | .
Cn1c(SCC(=O)Nc2ccc(NC(=O)c3ccccc3)cc2)nnc1-c1ccncc1 | - | - | 62.0 | - | - | - | - | -
Cn1nc(C(C)(C)C)cc1C(=O)N1CCCCC1c1cc(C(=O)Nc2ccc(F)c(Cl)c2)no1 (stereo unspecified) | - | - | . | - | . | - | . | .
C[C@@H](c1ccccc1)N1C[C@@H](COCc2ccccc2)Oc2cc(N3CCC[C@H]3C(N)=O)ccc2S1(=O)=O | - | - | . | . | . | . | . | .
NNc1ccc2nnc(C(F)(F)C(F)(F)C(F)(F)F)n2n1 | - | - | 80 | - | - | - | - | -
CC(=O)N1CCC(C(=O)N2c3ccccc3N=C(c3ccc(C(F)(F)F)cc3)C2C(=O)NC2CCCC2)CC1 (stereo unspecified) | - | - | . | . | . | . | . | .
O=C(O)CNS(=O)(=O)c1ccc2c3c(cccc13)C(=O)N2 | - | - | 78.0 | - | - | - | - | -
Cc1noc(C)c1COc1ccc(C(=O)NNC(=O)c2ccccc2)cc1 | - | - | 100 | - | - | - | - | -
O=C(Nc1ccccc1N1CCCCC1)c1ccco1 | - | - | 49 | - | - | - | - | -
O=C(NCCN1CCCC1=O)C1CCC(=O)N(CCc2cccc(F)c2)C1 (stereo unspecified) | - | 44.1 | - | - | - | - | . | .
O=Cc1ccc(N2N=C(c3ccccc3)CC2c2ccccc2)cc1 (stereo unspecified) | - | - | 46.0 | - | - | - | - | -
Nc1nonc1-n1nnc(C(=O)N/N=C/c2ccc(O)cc2)c1CN1CCCCCC1 | - | - | - | - | - | - | . | .
C=CCC1(CC=C)CCCN1C(=O)c1ccc2oc(CCCC)nc2c1 | - | - | . | - | . | - | . | .
CC(C)NC(=O)N(C)C[C@H]1Oc2ccc(NC(=O)NC3CCCCC3)cc2C(=O)N([C@H](C)CO)C[C@@H]1C | - | - | - | - | - | - | . | .
COC(=O)CC1N(S(=O)(=O)c2ccc(C)cc2)c2ccccc2C1(C(=O)OC)C(=O)OC (stereo unspecified) | - | - | . | . | . | . | . | .
COc1ccccc1CNC(=O)C1CCCN(S(=O)(=O)c2ccc3c(c2)C(C)(C)C(=O)N3C)C1 (stereo unspecified) | - | - | - | - | - | - | - | -
COc1ccccc1CNC(=O)C1COc2ccccc2O1 (stereo unspecified) | - | - | 52 | - | - | - | - | -
COc1ccc(Cn2cc(CN(C)C3CN(Cc4cn(Cc5ccc(OC)cc5)nn4)S(=O)(=O)C3)nn2)cc1 (stereo unspecified) | - | - | . | . | . | . | . | .
Nc1ccn(CC(=O)NCc2ccccn2)c(=O)n1 | - | - | 77.0 | - | - | - | - | -
Cc1cccc2cc(-c3ccccc3)c(-c3ccccc3)c[n+]12 | - | - | 44.0 | - | - | - | - | -
COc1ccccc1CNc1nc(NCc2cccc(OC)c2OC)c2sccc2n1 | - | - | . | - | . | - | . | .
Cc1ccc(NC(=O)COC(=O)C2(CC(=O)NC(C)(C)C)CCCC2)cc1C | - | - | - | - | - | - | - | -
NC(=O)c1ccsc1NC(=O)CS(=O)(=O)c1ccc(F)cc1 | - | - | - | - | - | - | . | . | GRK2 CP2=-;FAM quench SP=-
SMILES | LMPTP block | SUMO1 PPI mod | GRK2 inh | DNMT1 inh | Scp-1 inhibitor | STEP inh | GRK2 inh confirm | FAM quench CP1 | others
CC1(c2ccc3ccccc3c2)NC(=O)N(CC(=O)O)C1=O (stereo unspecified) | - | - | 47 | - | - | - | - | -
COc1ccccc1C(=O)Nc1c2c(nn1-c1ccc([N+](=O)[O-])cc1)CS(=O)(=O)C2 | - | - | - | - | - | - | . | .
Cc1ccc(-c2nc(CS(=O)(=O)CC(=O)N3CCCCCC3)c(C)o2)cc1 | - | - | 73.0 | - | - | - | - | -
CSCCC(C(=O)NCc1ccccc1)n1c(-c2ccc3c(c2)CCO3)nc2ccccc21 (stereo unspecified) | - | - | . | . | . | . | . | .
Cc1ccc2cccc(N=Cc3c(C)[nH]n(-c4ccccc4)c3=O)c2n1 | - | - | - | - | - | - | - | -
CCN(CC)CCn1c(OC)cc(=O)[nH]c1=O | - | - | 69.0 | - | - | - | - | -
CC(NC(=O)COC(=O)Cc1ccc(-c2ccccc2)cc1)c1ccccc1 (stereo unspecified) | - | - | - | - | - | - | - | 21.9
COc1ccc(S(=O)(=O)CCC(=O)Nc2cc(C)ccc2OC)cc1 | - | - | - | - | - | - | . | . | GRK2 CP2=-;FAM quench SP=-
O=C(CNc1ccccc1F)Nc1cc(S(=O)(=O)N2CCCCC2)ccc1Cl | - | - | 52 | - | - | - | - | -
Nc1c(C(=O)N/N=C/c2ccc(Cl)cc2)cnn1-c1ccccc1 | - | - | - | - | - | - | . | .
CCCCCOc1ccc(/C=N/NC(=O)c2nnn(-c3nonc3N)c2CN2CCCCCC2)cc1 | - | - | 55 | - | - | - | - | -
CCOc1ccc(NC(=O)CC2C(=O)N(CC)C(=S)N2CCNC(C)=O)cc1 (stereo unspecified) | - | - | 70 | - | - | - | . | . | GRK2 CP2=-;FAM quench SP=-
O=C(NCc1ccccc1)c1ccc2nccnc2c1 | - | - | - | - | - | - | . | .
